This is an account of results in article PMC4529372 (Biological psychiatry, 2015).

One experiment has as its system hmGluR2/hCaR*. Briefly: fluorescence-based functional assay, HEK […] cells. The experiment is classed as cell-based, Homo sapiens. The following applies: read-out: Effect; positive allosteric modulator; with 0.02 μM DCG-IV as agonist.
Experiment [1] addresses Norepinephrine transporter (Homo sapiens, UniProt P23975). Briefly: radioligand binding displacement. The essentials:
(§1)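 Off-target screen by radioligand binding displacement, run per published methods with reference standards in each assay. […] Recombinant human targets were expressed in CHO-K1 cells (A3, dopamine transporter), Sf9 insect cells (α2A), CHO cells (DOP) and MDCK cells (norepinephrine transporter). IC50, where determined, came from non-linear least-squares regression.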

A further experiment deals with T1, Adenosine A3 (Homo sapiens, UniProt P0DMS8).
T1 sequence (P0DMS8 1-318): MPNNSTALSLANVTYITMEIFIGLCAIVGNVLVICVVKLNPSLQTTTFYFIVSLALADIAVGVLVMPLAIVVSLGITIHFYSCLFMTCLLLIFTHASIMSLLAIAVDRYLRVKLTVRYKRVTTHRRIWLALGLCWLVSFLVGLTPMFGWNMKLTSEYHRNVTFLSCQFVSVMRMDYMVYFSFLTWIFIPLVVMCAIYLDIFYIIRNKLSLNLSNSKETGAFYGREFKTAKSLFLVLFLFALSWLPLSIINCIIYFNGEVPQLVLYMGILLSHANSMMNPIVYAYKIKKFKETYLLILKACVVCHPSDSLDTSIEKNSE
The experiment in a line: radioligand binding displacement. The following applies: read-out: % inhibition at 10 μM. The method, boiled down:
as §1

Sequence of Norepinephrine transporter (P23975 whole entry): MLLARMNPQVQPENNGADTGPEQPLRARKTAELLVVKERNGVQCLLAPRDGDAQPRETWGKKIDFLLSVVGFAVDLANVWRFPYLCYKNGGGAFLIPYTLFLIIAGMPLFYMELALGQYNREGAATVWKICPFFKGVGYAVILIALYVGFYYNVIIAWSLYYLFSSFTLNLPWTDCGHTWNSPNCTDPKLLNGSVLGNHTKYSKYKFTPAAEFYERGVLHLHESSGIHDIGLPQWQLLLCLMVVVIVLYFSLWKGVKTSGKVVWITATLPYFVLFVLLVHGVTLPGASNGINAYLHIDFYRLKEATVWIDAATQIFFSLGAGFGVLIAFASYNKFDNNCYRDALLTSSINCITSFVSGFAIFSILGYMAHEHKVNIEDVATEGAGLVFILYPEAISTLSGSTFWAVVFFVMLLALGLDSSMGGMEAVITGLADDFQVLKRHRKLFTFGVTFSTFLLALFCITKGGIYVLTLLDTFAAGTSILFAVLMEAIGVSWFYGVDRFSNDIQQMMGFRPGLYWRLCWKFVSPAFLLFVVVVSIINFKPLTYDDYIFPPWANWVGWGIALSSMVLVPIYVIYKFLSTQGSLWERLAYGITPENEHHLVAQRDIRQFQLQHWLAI

`Cc1cc(-c2nc(CN3CCNCC3)no2)cc2c1C(=O)N(Cc1ccc(OC(F)(F)F)cc1)C2` [AZD8529, 7-methyl-5-(3-piperazin-1-ylmethyl-[1,2,4]oxadiazol-5-yl)-2-(4-trifluoromethoxybenzyl)-2,3-dihydroisoindol-1-one]: in the experiment with hmGluR2/hCaR*, the EC50 stood at 0.285 ± 0.02 µM. In experiment [1], the IC50 stood at 4.73 µM. Further, on Adenosine A3, the inhibition at 10 µM came to 51%.

What is called IC50 is the concentration that gives 50% inhibition. The low end stands for inhibition by little substance, the high end for a need for much substance. The inhibition is the percentage by which the read-out fell short of the control.
